Reference: publication PMC10288510 (Journal of the American Chemical Society, 2023)
Peptide text beside a SMILES is read from it.

Assays:
[1] = CF assay: carrier-mediated heptaarginine; type: in vitro ADME; conditions: EYPC⊃CF LUVs, 1 μM Trp-Arg7, pEC50 from EC50 in mM, 10% error (SD)
Method in brief: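 Egg-yolk phosphatidylcholine LUVs (4 μM phospholipid) loaded with self-quenched carboxyfluorescein; efflux read as dequenching (λex 492 nm, λem 517 nm) over time. Carrier added at t = 50 s, Trp-Arg7 (1 μM) at 100 s, Triton X-100 lysis at 600 s for normalisation. Kinetics run across carrier concentrations; normalised traces converted to dose–response curves; Hill fit gives Ymax, EC50 and Ea.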

[2] = CF assay: cargo dose-response with COSAN 2 as carrier; type: in vitro ADME; conditions: for transport of cargo by COSAN 2 (in words): EYPC⊃CF liposomes, 4 μM COSAN 2, pH 7.4; for Et (transport efficiency = Ymax (pEC50)/f, f = 41.8): EYPC vesicles, 4 μM COSAN 2, n.a = no detectable activity, 10% error (SD)

| Molecule | transport of cargo by COSAN 2 (in words) [2] | further results |
| --- | --- | --- |
| O=C(O)CCCc1ccc2ccc3cccc4ccc1c2c34 [PyBu, pyrenebutyrate] |  | Ea (activator efficiency = Ymax (pEC50)/f, f = 20.6) [1]: 4.8 |
| NCCCC[C@H](NC(=O)[C@H](CCCCN)NC(=O)[C@H](CCCCN)NC(=O)[C@@H](N)Cc1c[nH]c2ccccc12)C(=O)O [Trp-(Lys)3, tryptophan-trilysine] (H-WKKK-OH) | not transported |  |
| N[C@@H](Cc1c[nH]c2ccccc12)C(=O)NCC(=O)NCC(=O)NCC(=O)NCC(=O)NCC(=O)NCC(=O)O [Trp-Gly6, tryptophan-hexaglysine] (H-WGGGGGG-OH) | not transported |  |
| NCCCC[C@H](NC(=O)[C@H](CCCCN)NC(=O)[C@H](CCCCN)NC(=O)[C@H](CCCCN)NC(=O)[C@H](CCCCN)NC(=O)[C@H](CCCCN)NC(=O)[C@H](CCCCN)NC(=O)[C@@H](N)Cc1c[nH]c2ccccc12)C(=O)O [Trp-Lys7, tryptophan-heptalysine] (H-WKKKKKKK-OH) | efficient transport |  |
| CC(C)C[C@H](NC(=O)[C@@H](NC(=O)[C@@H](N)Cc1ccc(O)cc1)[C@@H](C)O)C(=O)N[C@H](C(=O)N[C@H](C(=O)N[C@@H](CCCCN)C(=O)O)C(C)C)[C@@H](C)O [Tyr-Thr-Leu-Thr-Val-Lys, tyrosine-threonine-leucine-threonine-valine-lysine] (H-YTLTVK-OH) | not transported |  |
| phalloidin | not transported |  |
| polylysine |  | Et (transport efficiency = Ymax (pEC50)/f, f = 41.8) [2]: 10.0 |
| protamine |  | Et (transport efficiency = Ymax (pEC50)/f, f = 41.8) [2]: 9.0 |
